Results as given in ChEMBL document CHEMBL1123757, “Selective thromboxane synthetase inhibitors and antihypertensive agents. New derivatives of 4-hydrazino-5H-pyridazino[4,5-b]indole, 4-hydrazinopyridazino[4,5-a]indole, and related compounds” (J Med Chem, 1987).

Key:
Homo sapiens [1] = species: Homo sapiens; assay: In vitro inhibition of platelet aggregation induced by DD (PRP incubated for 5 minutes at 37 degree C) at 10e-5 M;No significance; type: functional
Procedure, shortened: (§1)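 Human venous blood anticoagulated with 3.8% sodium citrate (1:9). PRP from centrifugation at 800 rpm for 10 min at room temperature. Count adjusted with PPP to […]. Compound in saline with 10% ethylene glycol is added to PRP and incubated at 37 °C before the agonist. Agonists: ADP 2×10^-5 M, AA 0.6 mM, PGH2 2.8 μM, adrenaline 0.6 μM. Born absorbance aggregometry; n = 5.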

Homo sapiens [2] = species: Homo sapiens; assay: In vitro inhibition of platelet aggregation induced by […] (PRP incubated for 5 minutes at 37 degree C) at 5 e-6 M;No significance; type: functional
Rattus norvegicus [3] = assay: Antihypertensive activity in spontaneously hypertensive rats (SHR) measured by percentage fall in arterial pressure (AP) at 25 mg/kg administered intraperitoneally at 3 h;No significance; type: functional, organism-based; parameters: dose 25 mg/kg; details: Artery
Procedure, shortened: (§2)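 Unanesthetized Okamoto-strain SHR, male and female, 8 weeks old, 300–350 g, systolic pressure ≥190 mmHg, heart rate 400–650 beats/min; five animals per dose. Given ip at 2.5 mL/kg, dissolved or suspended in normal saline or saline with 0.2% (carboxymethyl)cellulose and 1.0% Tween 80. Tail AP and CR recorded by mechanical transduction at set times; reported as percentage fall from control.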

Rattus norvegicus [4] = assay: Antihypertensive activity in spontaneously hypertensive rats (SHR) measured by percentage fall in arterial pressure (AP) at 25 mg/kg administered intraperitoneally at 5 h;No significance; type: functional, organism-based; parameters: dose 25 mg/kg; details: Artery; procedure, shortened: as §2
Homo sapiens [5] = species: Homo sapiens; assay: In vitro inhibition of platelet aggregation induced by AA (PRP incubated for 60 minutes at 37 degree C) at 10e-5 M;No significance; type: functional; procedure, shortened: as §1
Homo sapiens [6] = species: Homo sapiens; assay: In vitro inhibition of platelet aggregation induced by AA (PRP incubated for 60 minutes at 37 degree C) at 5e-6 M;No significance; type: functional; procedure, shortened: as §1
Homo sapiens [7] = species: Homo sapiens; assay: In vitro inhibition of platelet aggregation induced by ADP-II (PRP incubated for 5 minutes at 37 degree C) at 10e-5 M; type: functional; procedure, shortened: as §1
Homo sapiens [8] = species: Homo sapiens; assay: In vitro inhibition of platelet aggregation induced by ADP-II (PRP incubated for 60 minutes at 37 degree C) at 10e-5 M; type: functional; details: 1 h; procedure, shortened: as §1
Rattus norvegicus [9] = assay: Antihypertensive activity in spontaneously hypertensive rats (SHR) measured by percentage fall in cardiac rhythm (CR) at 25 mg/kg administered intraperitoneally at 24 h; type: functional, Heart; details: route intraperitoneal; procedure, shortened: as §2
Rattus norvegicus [10] = assay: Antihypertensive activity in spontaneously hypertensive rats (SHR) measured by percentage fall in cardiac rhythm (CR) at 25 mg/kg administered intraperitoneally at 3 h; type: functional, Heart; details: route intraperitoneal; procedure, shortened: as §2
Rattus norvegicus [11] = assay: Antihypertensive activity in spontaneously hypertensive rats (SHR) measured by percentage fall in cardiac rhythm (CR) at 25 mg/kg administered intraperitoneally at 5 h; type: functional, Heart; details: route intraperitoneal
Procedure, shortened: (§3)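 Conscious SHR (Okamoto strain), 8 weeks old, male and female, 300–350 g, systolic BP ≥190 mmHg, CR 400–650 beats/min. Given ip or po at 2.5 mL/kg in normal saline or saline with 0.2% (carboxymethyl)cellulose and 1.0% Tween 80. Tail AP and CR recorded by mechanical transduction at 1, 3, 5 and 24 h, five animals per dose. Effect expressed as % fall versus control.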

Rattus norvegicus [12] = assay: Antihypertensive activity in spontaneously hypertensive rats (SHR) measured by percentage fall in arterial pressure (AP) at 25 mg/kg administered intraperitoneally at 24 h;No significance; type: functional, organism-based; parameters: dose 25 mg/kg; details: Artery; procedure, shortened: as §2
Homo sapiens [13] = species: Homo sapiens; assay: In vitro inhibition of platelet aggregation induced by […] (PRP incubated for 5 minutes at 37 degree C) at 10e-5 M; No significance; type: functional
Rattus norvegicus [14] = assay: Antihypertensive activity in spontaneously hypertensive rats (SHR) measured by percentage fall in arterial pressure (AP) at 25 mg/kg administered intraperitoneally at 5 h; type: functional, Artery; details: route intraperitoneal; procedure, shortened: as §2
Rattus norvegicus [15] = assay: Antihypertensive activity in spontaneously hypertensive rats (SHR) measured by percentage fall in cardiac rhythm (CR) at 25 mg/kg administered intraperitoneally at 1 h; type: functional, Heart; details: route intraperitoneal; procedure, shortened: as §2
Homo sapiens [16] = species: Homo sapiens; assay: In vitro inhibition of platelet aggregation induced by AA (PRP incubated for 60 minutes at 37 degree C) at 10e-5 M; No significance; type: functional; procedure, shortened: as §1
Homo sapiens [17] = species: Homo sapiens; assay: In vitro inhibition of platelet aggregation induced by ADP-II (PRP incubated for 5 minutes at 37 degree C) at 10e-5 M; No significance; type: functional; procedure, shortened: as §1
Rattus norvegicus [18] = assay: Antihypertensive activity in spontaneously hypertensive rats (SHR) measured by percentage fall in cardiac rhythm (CR) at 25 mg/kg administered intraperitoneally at 5 h; No significance; type: functional, organism-based; parameters: dose 25 mg/kg; details: Heart; procedure, shortened: as §3
Rattus norvegicus [19] = assay: Antihypertensive activity in spontaneously hypertensive rats (SHR) measured by percentage fall in arterial pressure (AP) at 25 mg/kg administered intraperitoneally at 1 h; type: functional, Artery; details: route intraperitoneal; procedure, shortened: as §2
Rattus norvegicus [20] = assay: Antihypertensive activity in spontaneously hypertensive rats (SHR) measured by percentage fall in arterial pressure (AP) at 25 mg/kg administered intraperitoneally at 3 h; type: functional, Artery; details: route intraperitoneal; procedure, shortened: as §2

| SMILES | inhibition (Homo sapiens [1]) | inhibition (Homo sapiens [2]) | Decrease in AP (Rattus norvegicus [3]) | Decrease in AP (Rattus norvegicus [4]) | inhibition (Homo sapiens [5]) | inhibition (Homo sapiens [6]) | inhibition at 10 µM (Homo sapiens [7]) | inhibition at 10 µM (Homo sapiens [8]) | Decrease in CR (Rattus norvegicus [9]) | Decrease in CR (Rattus norvegicus [10]) | Decrease in CR (Rattus norvegicus [11]) | Decrease in AP (Rattus norvegicus [12]) | inhibition (Homo sapiens [13]) | Decrease in AP (Rattus norvegicus [14]) | Decrease in CR (Rattus norvegicus [15]) | inhibition (Homo sapiens [16]) | inhibition (Homo sapiens [17]) | inhibition (Rattus norvegicus [18]) | Decrease in AP (Rattus norvegicus [19]) | Decrease in AP (Rattus norvegicus [20]) |
| --- | --- | --- | --- | --- | --- | --- | --- | --- | --- | --- | --- | --- | --- | --- | --- | --- | --- | --- | --- | --- |
| Oc1ccc2[nH]c3c(O)nncc3c2c1 | No significant values | No significant values | No significant values | No significant values | No significant values | No significant values | 87% | 100% | -8% | -11% | -7% | No significant values |  |  |  |  |  |  |  |  |
| COc1ccc2[nH]c3c(O)nncc3c2c1 |  |  |  |  |  |  |  | 100% |  | 5% |  |  | No significant values | 5% | 7% | No significant values | No significant values | No significant values | 10% | 10% |
